Source: PubChem BioAssay
LEDGF integ inh = blocks HIV-1 LEDGF/p75-dependent DNA integration | TR-FRET IN-LEDGF/p75 DNA integration, Eu/Cy5 | inhibition, % at 3.7 µM | hit rate 0.64% among 370,000 | AID 743269;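 active means inhibition above the screen-wide mean plus 3 SD, cut at about 13% in these data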;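 further: signal is the Cy5 over europium emission ratio at 671 and 618 nm; 0% = plate median of compound wells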
UHRF1 MBD2 ctr = human UHRF1 methylated DNA binding inhibitors | Q96T88 | UHRF1 binding to methylated oligo, TR-FRET | inhibition, % at 4.4 µM | hit rate 0.75% among 370,000; in the data active means inhibition above about 21%;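 further: UHRF1 SRA domain binding a hemimethylated CpG hairpin DNA probe; 0% = median of test compound wells and 100% = reference inhibitor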
Target sequence (Q96T88 whole entry, looked up, the tested form may be a part): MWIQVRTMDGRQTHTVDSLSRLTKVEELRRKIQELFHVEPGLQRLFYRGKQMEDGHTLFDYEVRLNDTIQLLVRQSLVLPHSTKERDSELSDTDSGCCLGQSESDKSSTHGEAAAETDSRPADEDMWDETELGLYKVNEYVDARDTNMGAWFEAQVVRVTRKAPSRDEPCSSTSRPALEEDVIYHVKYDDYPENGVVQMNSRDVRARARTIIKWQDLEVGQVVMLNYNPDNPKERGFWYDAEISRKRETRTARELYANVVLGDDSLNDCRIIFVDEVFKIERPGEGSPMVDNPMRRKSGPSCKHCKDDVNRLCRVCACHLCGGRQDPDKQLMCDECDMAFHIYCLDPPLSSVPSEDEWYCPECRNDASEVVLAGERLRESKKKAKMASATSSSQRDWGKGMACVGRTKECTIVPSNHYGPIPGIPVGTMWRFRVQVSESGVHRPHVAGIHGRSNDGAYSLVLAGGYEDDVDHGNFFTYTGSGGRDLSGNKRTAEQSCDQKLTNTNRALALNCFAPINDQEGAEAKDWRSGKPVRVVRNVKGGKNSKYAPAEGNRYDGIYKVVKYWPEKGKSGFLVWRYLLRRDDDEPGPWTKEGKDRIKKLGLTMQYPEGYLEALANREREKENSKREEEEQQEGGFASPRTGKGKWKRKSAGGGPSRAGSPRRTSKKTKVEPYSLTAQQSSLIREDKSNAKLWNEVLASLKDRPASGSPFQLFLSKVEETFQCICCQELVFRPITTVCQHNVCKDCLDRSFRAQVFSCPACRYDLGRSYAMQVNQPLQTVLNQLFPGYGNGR
TDP2 absorb = TDP2 (human) inhibition, absorbance primary screen | inhibition, % at 12.8 µM | O95551 | hit rate 0.34% among 370,000 | recombinant TDP2, T5PNP hydrolysis, p-nitrophenol absorbance 415 nm | AID 720702;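 active means inhibition above the mean of all tested compounds plus 3 SD, set per campaign, cut at about 25% in these data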;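 further: 0% = DMSO with enzyme and 100% = buffer with substrate but no TDP2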
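Assay system: Recombinant human TDP2 | Quantity: 120 nM TDP2 per well | Incubation: 2 h at 37 °C | Signal: Epi absorbance | Evaluation: Percent inhibition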
Rin1-Abl PPI inh = human Rin1-Abl interaction inhibition | inhibition, % at 7.35 µM | hit rate 0.4% among 360,000 | P00519+Q13671 | AID 588664 | TR-FRET Rin1/Abl binding, biochemical; in the data active means inhibition above about 5%, passing the limit was not always enough
MBD2 inh = inhibitors of human MBD2 binding to methylated oligonucleotide; AID 686964; TR-FRET; Q9UBB5; hit rate 0.31% among 370,000; inhibition, % at 4.4 µM; in the data active means inhibition above about 13%
Rin1-Abl confirm = Rin1-Abl interaction inhibition confirmation | shares compounds with Rin1-Abl PPI inh | TR-FRET Rin1-Abl binding, purified proteins | inhibition, % at 7.35 µM | hit rate 49% among 1,300
GFP quencher = counter-screen for Rin1-Abl inhibitors: GFP fluorescence quenchers; shares compounds with Rin1-Abl PPI inh; inhibitors/quenchers counterscreen; inhibition, % at 6.75 µM; hit rate 8.5% among 1,300; AID 602125;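 further: ABL1-eGFP fusion protein alone without its partner RIN1-SBP; 0% = protein with vehicle and 100% = wells lacking protein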
GFP quench dose = GFP fluorescence interference dose response | shares compounds with Rin1-Abl PPI inh | GFP fluorescence interference/quenching counterscreen | IC50, µM | 230 tested, under 10 active; call rule not given here;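 further: ABL1-eGFP fusion protein alone without its RIN1 binding partner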
Numbers without * were called inactive; . = no result given. Hits are enriched below; roughly 1.9% of the tested compounds scored in any of these assays. Unless noted, no stated cut-off is given here; in the data, active means inhibition above about 6.5%; inactive means the rest.

SMILES | LEDGF integ inh | UHRF1 MBD2 ctr | TDP2 absorb | Rin1-Abl PPI inh | MBD2 inh | Rin1-Abl confirm | GFP quencher | others
CCN(CC)c1nc2c3c(nc4c(c3c1C#N)CC(=O)N4c1ccc(Cl)cc1)NC(C)=N2 | -2 | 2 | -2 | 15* | 3 | 14* | 3
O=C(NCCc1ccccc1)c1ccc2nc(-c3ccco3)c(-c3ccco3)nc2c1 | . | . | . | 2 | . | . | .
Cc1nnc(SCC(=O)N2CCCC(C(=O)c3ccc(Cl)cc3)C2)o1 (configuration not stated) | 2 | -2 | 7 | -2 | 3 | . | .
CCCCNC(=O)C[C@H]1C[C@@]2(C(=O)OC)C(=C[C@H](C(C)C)O[C@@H]2C2CC2)N(Cc2ccco2)C1=O | 1 | -2 | 2 | . | -5 | . | .
CC1(c2nnc(-c3ccncc3)o2)CC(c2c(Cl)cccc2Cl)=NO1 (configuration not stated) | 3 | 1 | 9 | 38* | -5 | 27* | 0
O=C(Nc1ccc2c(c1)OCO2)c1ccc2c(c1)OCO2 | 3 | 3 | 8 | 1 | 3 | . | .
CCOc1ccc(NC(=O)Nc2ccc3nccnc3c2)cc1 | 2 | 0 | -8 | -3 | -1 | . | .
C=CCC(=O)N1CCCC(C(=O)c2ccc(Cl)cc2)C1 (configuration not stated) | -1 | 1 | -4 | 6.9* | 0 | 0 | 0
O=C(Nc1ccn([C@H]2CC[C@@H](CO)O2)c(=O)n1)c1ccccc1 | -3 | 1 | -2 | 24* | 5 | 22* | -2 | GFP quench dose=>68
CCOC(=O)CCCCCC(=O)Nc1ccc2c(c1)C(=O)N([C@@H](C)CO)C[C@H](C)[C@H](CN(C)C(=O)Nc1ccc(C(F)(F)F)cc1)OCCCC[C@H](C)O2 | -3 | -3 | 3 | 0 | 0 | . | .
CCSCCOC(=O)C1=C(C)NC2=C(C(=O)CCC2)C1c1coc2ccccc2c1=O (configuration not stated) | -4 | 1 | 0 | 20* | 1 | 30* | 0 | GFP quench dose=>68
Nc1ccn([C@@H]2O[C@H](C(=O)N[C@H](Cc3ccccc3)C(=O)NCc3cccc4c3OCO4)[C@@H](O)[C@H]2O)c(=O)n1 | 0 | -2 | 2 | . | -1 | . | .
CCOC(=O)c1cccc(NC(=O)CN(C)S(=O)(=O)c2ccc(Cl)s2)c1 | -2 | 0 | -4 | . | -2 | . | .
O=C(CCN1C(=O)[C@@H]2Cc3ccccc3CN2C1=O)NCc1ccc(Cl)cc1 | 1 | 4 | -3 | 29* | -2 | -1 | 0
COc1ccc(S(=O)(=O)N(C)C[C@H]2Oc3ccc(NC(=O)C4CCCCC4)cc3C(=O)N([C@H](C)CO)C[C@@H]2C)cc1 | 1 | 4 | 13 | 8 | 3 | . | .
CNc1nc(OC)nc(N(C#N)CN2C(=O)c3ccccc3S2(=O)=O)n1 | -2 | 4 | 3 | 19* | -3 | 1 | 0
Cc1oc2nc(SCCCC(=O)NCCO)nc(N)c2c1C | 3 | 1 | 6 | 36* | 1 | 42* | 1 | GFP quench dose=>68
N[C@H]1CC[C@@H]2SC[C@@H](C(=O)O)N2C1=O | 1 | 16 | 9 | . | 8 | . | .
Cc1cc(C(=O)O)c(C)o1 | 6 | 0 | -6 | . | 3 | . | .
CCCCSc1nnc(-c2ccc(NC(=O)CCc3ccccc3)cc2)n1C | -3 | 0 | 0 | 6.2* | 1 | 9.0* | 1
Cc1ccccc1Cn1cc(COC(=O)NCCc2c[nH]c3ccccc23)nn1 | 3 | 5 | 4 | . | 2 | . | .
COC(=O)Nc1csc2c1NC(=O)CCCC2 | -2 | 2 | 3 | 43* | 4 | 44* | -1 | GFP quench dose=>68
COc1ccc(NC(=O)CSc2nnc3ccc(-c4cccnc4)nn23)cc1OC | -2 | -2 | 0 | -1 | -1 | . | .
COc1ccc(S(=O)(=O)N(C)C[C@H]2Oc3ccc(NC(=O)C4CC4)cc3C(=O)N([C@H](C)CO)C[C@@H]2C)cc1 | -1 | 5 | -4 | 19* | 4 | 26* | -1
COc1ccc([C@H]2OC(=O)C[C@H]2C(=O)N2CCN(C(=O)C3CCCO3)CC2)cc1OC (some centres not stated) | 0 | 0 | 2 | . | -5 | . | .
SMILES | LEDGF integ inh | UHRF1 MBD2 ctr | TDP2 absorb | Rin1-Abl PPI inh | MBD2 inh | Rin1-Abl confirm | GFP quencher | others
COC(=O)c1ccccc1NC(=O)CSc1nnc(-c2ccncc2)o1 | -3 | -1 | 1 | 16* | 1 | 16* | 0
CN(CC(=O)Nc1ccccc1Br)C(=O)CNC(=O)c1ccc(Oc2ccccc2)cc1 | 1 | 0 | 3 | 7.6* | 0 | -2 | 0
CC1(c2nnc(-c3ccncc3)o2)CC(c2ccc(F)cc2)=NO1 (configuration not stated) | 4 | -2 | 1 | 43* | -1 | 42* | -1 | GFP quench dose=>68
C=C1[C@@H]2CC[C@H]3[C@]4(C)[C@@H](O)CC[C@@](C)(C(=O)OC)[C@H]4C[C@H](O)[C@]3(C2)[C@H]1O | -1 | -3 | 15 | . | -7 | . | .
COC(=O)c1ccc(CSc2nnc(-c3ccncc3)o2)cc1 | 2 | -2 | 14 | 1 | -5 | . | .
N#Cc1ccc(Cn2ccc3ccc(-c4ccc5ccn(Cc6ccccc6)c5c4)cc32)cc1 | -1 | -1 | -8 | . | -1 | . | .
COc1cc2nc(Nc3ccc(F)cc3)nc(N)c2cc1OC | -7 | 4 | -3 | 14* | 6 | 16* | 0
COc1ccc(CCNC(=O)CSc2nc(C)nc3c2c(=O)n(C)c(=O)n3C)cc1OC | 2 | 1 | 8 | 21* | 2 | 21* | 1 | GFP quench dose=>68
COc1ccc(F)cc1C(=O)C1CCCN(Cc2cn(C)c3ccccc23)C1 (configuration not stated) | -2 | 0 | -5 | 9.9* | -2 | 1 | -2
COC(=O)c1ccc(Cl)c(NC(=O)CSc2nnc(-c3ccncc3)o2)c1 | 2 | -2 | -1 | 0 | 1 | . | .
Cc1ccc(Nc2nc(N)nc(CSc3ncccn3)n2)cc1 | 2 | 1 | -4 | -2 | -3 | . | .
COc1ccc(Cl)cc1NC(=O)/C=C\C(=O)O | -1 | 1 | 17 | 5.4* | 4 | -4 | 0
CCOC(=O)CCCCCC(=O)Nc1ccc2c(c1)C(=O)N([C@@H](C)CO)C[C@H](C)[C@H](CN(C)S(=O)(=O)c1ccc(OC)cc1)OCCCC[C@H](C)O2 | 0 | 10 | 10 | 8 | 7 | . | .
COc1ccc(CCNC(=O)CSc2nc3c(c(=O)n(C)c(=O)n3C)n2C(C)C)cc1OC | 0 | -1 | 13 | 2 | -2 | . | .
C=CCN(C(=O)[C@@H](C1CC1)[C@@H](O)c1ccc(Cl)cc1)c1ccccc1 | 0 | -3 | -1 | . | 2 | . | .
COc1cc2c(C(=O)N3CCN(c4cccc(Cl)c4)CC3)cn(C)c(=O)c2cc1OC | -3 | 4 | -2 | 17* | 1 | 32* | -3 | GFP quench dose=>68
N=c1ccn(O)cc1CCc1ccccc1 | 1 | -1 | -8 | 17* | -1 | 22* | 0 | GFP quench dose=>67
